Values belong to the molecule of their own block, whether it stands above or below them. Ends that are not written are not given here. * marks the point of attachment. Biotin = O=C1N[C@H]2[C@H](CS[C@H]2CCCCC(=O)*)N1; Rhodamine = not defined here
Legend:
[1] = tested on: Cdc15 phosphostate in cells; conditions: FK506-treated cells; ref Martín-García et al., 2018; cited from earlier work
Imp2 F-BAR domain = assay: In vitro binding assay; set-up: species or system S. pombe; conditions: biotin-labeled peptide; streptavidin pull down; SDS-PAGE, Coomassie
Method in brief: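 Biotinylated test peptide (0.10 μM) and purified F-BAR domain (0.05 μM) were mixed with streptavidin resin. Incubation was 1 h at 4°C in 50 mM Tris pH 7.4, 250 mM NaCl, 0.1% NP-40. Resin was washed thoroughly. Bound protein was resolved by SDS-PAGE and stained with Coomassie blue.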

Cdc15 F-BAR domain = assay: Binding between purified Cdc15 F-BAR domain and recombinant CN; set-up: species or system S. pombe
[2] = target: T1, Cdc15 F-BAR domain (E30K E152K) (Schizosaccharomyces pombe, UniProt Q09822, E152K/E30K); assay: Isothermal titration calorimetry; type: binding, S. pombe
T1 sequence (Q09822 19-312 E30K/E152K): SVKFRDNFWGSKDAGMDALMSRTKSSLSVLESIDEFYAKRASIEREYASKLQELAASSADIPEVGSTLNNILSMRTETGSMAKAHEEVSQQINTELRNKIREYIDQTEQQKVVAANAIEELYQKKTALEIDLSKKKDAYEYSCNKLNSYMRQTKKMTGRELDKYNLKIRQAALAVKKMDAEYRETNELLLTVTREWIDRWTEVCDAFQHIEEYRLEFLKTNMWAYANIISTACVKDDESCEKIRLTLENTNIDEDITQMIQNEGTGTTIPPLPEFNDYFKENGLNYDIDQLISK

[3] = phosphorylated; ref Bhattacharjee et al., 2020; cited from earlier work
[4] = target: T2, GFP-Cdc15 F-BAR domain (residues 19-312) (S. pombe, UniProt Q09822 19-312); assay: recruitment to giant unilamellar vesicles, fluorescence microscopy
T2 sequence (looked up): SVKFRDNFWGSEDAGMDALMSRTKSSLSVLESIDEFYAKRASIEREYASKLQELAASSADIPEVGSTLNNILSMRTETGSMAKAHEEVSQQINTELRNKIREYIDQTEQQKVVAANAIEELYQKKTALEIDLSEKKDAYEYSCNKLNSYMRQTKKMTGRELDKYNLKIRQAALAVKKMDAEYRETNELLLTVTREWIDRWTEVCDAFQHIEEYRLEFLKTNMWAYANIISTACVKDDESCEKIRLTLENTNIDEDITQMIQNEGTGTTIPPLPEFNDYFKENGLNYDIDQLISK

Molecule: C=CC[C@@H]1/C=C(\C)C[C@H](C)C[C@H](OC)[C@H]2O[C@@](O)(C(=O)C(=O)N3CCCC[C@H]3C(=O)O[C@H](/C(C)=C/[C@@H]3CC[C@@H](O)[C@H](OC)C3)[C@H](C)[C@@H](O)CC1=O)[C@H](C)C[C@@H]2OC [FK506]
Cdc15 phosphostate [1]: Cdc15 phosphostate changes

Molecule: Cdc12 peptide (residues 20–40): Cdc12 (residues 20–40) peptide synthesized with an N-terminal biotin modification, used for binding assays (Biotin-TPTPSARRTIGPRAPKSKTTY)
interaction with Imp2 F-BAR domain (Imp2 F-BAR domain): did not interact

Molecule: TPTPSARRTIGPRAPKSKTTY [Cdc12 peptide]
Kd [2]: 5 µM

B1: Cdc15 (E30K E152K): Full-length FLAG-Cdc15 (E30K E152K) co-expressed with kinase Pom1 (protein, UniProt Q09822 1-927, looked up, variant E30K E152K)
chain: MEVNGVSQSEAAPYVTKSSVKFRDNFWGSKDAGMDALMSRTKSSLSVLESIDEFYAKRASIEREYASKLQELAASSADIPEVGSTLNNILSMRTETGSMAKAHEEVSQQINTELRNKIREYIDQTEQQKVVAANAIEELYQKKTALEIDLSKKKDAYEYSCNKLNSYMRQTKKMTGRELDKYNLKIRQAALAVKKMDAEYRETNELLLTVTREWIDRWTEVCDAFQHIEEYRLEFLKTNMWAYANIISTACVKDDESCEKIRLTLENTNIDEDITQMIQNEGTGTTIPPLPEFNDYFKENGLNYDIDQLISKAPSYPYSSSRPSASASLASSPTRSAFRPKTSETVSSEVVSSPPTSPLHSPVKPVSNEQVEQVTEVELSIPVPSIQEAESQKPVLTGSSMRRPSVTSPTFEVAARPLTSMDVRSSHNAETEVQAIPAATDISPEVKEGKNSENAITKDNDDIILSSQLQPTATGSRSSRLSFSRHGHGSQTSLGSIKRKSIMERMGRPTSPFMGSSFSNMGSRSTSPTKEGFASNQHATGASVQSDELEDIDPRANVVLNVGPNMLSVGEAPVESTSKEEDKDVPDPIANAMAELSSSMRRRQSTSVDDEAPVSLSKTSSSTRLNGLGYHSRNTSIASDIDGVPKKSTLGAPPAAHTSAQMQRMSNSFASQTKQVFGEQRTENSARESLRHSRSNMSRSPSPMLSRRSSTLRPSFERSASSLSVRQSDVVSPAPSTRARGQSVSGQQRPSSSMSLYGEYNKSQPQLSMQRSVSPNPLGPNRRSSSVLQSQKSTSSNTSNRNNGGYSGSRPSSEMGHRYGSMSGRSMRQVSQRSTSRARSPEPTNRNSVQSKNVDPRATFTAEGEPILGYVIALYDYQAQIPEEISFQKGDTLMVLRTQEDGWWDGEIINVPNSKRGLFPSNFVQTV
modifications: full-length FLAG tag
membrane binding [3]: did not bind membrane

Further lines, results first:

binding to purified Cdc15 F-BAR domain (Cdc15 F-BAR domain): did not detect binding
Molecule: recombinant CN: Calcineurin produced by co-expressing Ppb1 as a 6xHis fusion (catalytic subunit), Cnb1 (regulatory subunit), and Cam1 (calmodulin)

binding result [4]: binds
Molecule: Rhodamine-TPTPSARRTIGPRAPKSKTTY (reading uncertain) [Rhodamine-Cdc12(aa20-40) peptide]
